What was measured:
[1] = Relative oral bioavailability of sodium, phosphate and hemisulfate salts in rats; assay type: in vivo, Sprague-Dawley rats; settings: single oral 30 mg/kg, male rats
Method in brief: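 Male Sprague-Dawley rats, 4/group, received a single 30 mg/kg oral gavage dose in 1% methylcellulose of either parent acid or its sodium, phosphate or sulfate salt. Jugular-catheter blood was drawn at about 15 and 30 min and at 1, 2, 4, 8 and 24 h. Plasma parent was measured by LC/MS/MS with an internal standard. Relative AUClast and Cmax were corrected for molecular-weight differences.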

[2] = test system: S. typhimurium strains TA98 and TA100; assay: Abbreviated Ames; assay type: cell-based
Method in brief: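 Salmonella TA98 and TA100 plate-incorporation assay per OECD 471, run with and without rat liver S9. Test compound and its decarboxylated impurity were tested at concentrations up to and including 5000 µg/plate, with vehicle and positive controls. Revertant colony counts were compared with vehicle control, and bacterial toxicity was recorded.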

| SMILES | Cmax/Equiv. dose [1] | Cmax ([1]; S9632 measured in plasma) | %Cmax Relative to S9632 ([1]; corrected for molecular weight, 30 mg/kg) | Concentration with cytotoxicity (reduction in the background lawn) ([2]; TA98 and TA100 without metabolic activation) | Mutagenicity, result ([2]; plate incorporation, up to 5000 μg/plate, ±S9) |
| --- | --- | --- | --- | --- | --- |
| Cc1nc2cccc(OCC(C)(C)C(=O)NC(C)C)c2c(N)c1C(=O)O.Cc1nc2cccc(OCC(C)(C)C(=O)NC(C)C)c2c(N)c1C(=O)O.O=S(=O)(O)O [S1638] | 1.377 ng/mL/mg/kg | 34.80 ± 7.55 ng/mL | 106.7% |  |  |
| Cc1cc(N)c2c(OCC(C)(C)C(=O)NC(C)C)cccc2n1 [S9379, 4-amino-5-(3-(isopropylamino)-2,2-dimethyl-3-oxopropoxy)-2-methylquinoline] |  |  |  | 5000 μg/plate | not mutagenic |

— paper PMC5598146 (Toxicology Reports, 2015)
